# Assay results reported in ChEMBL document CHEMBL2346635, “6-Oxo and 6-thio purine analogs as antimycobacterial agents” (Bioorg Med Chem, 2013).
# Active and inactive are the calls of the source. The rule behind the calls is not given here.
# How the values were obtained:
# [1] = test system: Mycobacterium tuberculosis; assay: Antimycobacterial activity against Mycobacterium tuberculosis H37Rv ATCC 27294 assessed as growth inhibition at 6.25 ug/ml by radiometric BACTEC assay; type: functional
# Method in brief: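 Primary screen at a single 6.25 µg/mL in radiometric BACTEC 12B medium. Value is percent growth inhibition.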
# [2] = test system: Mus musculus; assay: Acute toxicity in mouse infected with Mycobacterium tuberculosis at 100 to 500 mg/kg; type: organism-based; set-up: dose 100-500 mg/kg; settings: in vivo
# [3] = test system: Mycobacterium tuberculosis; assay: Antitubercular activity against Mycobacterium tuberculosis infected in gamma interferon gene-disrupted (GKO) C57BL/6 mouse model assessed as reduction of bacterial load in spleen; type: functional
# [4] = test system: Mycobacterium tuberculosis; assay: Antimycobacterial activity against Mycobacterium tuberculosis Erdman assessed as growth inhibition by Alamar blue assay; type: functional
# [5] = test system: Mycobacterium tuberculosis; assay: Antimycobacterial activity against p-aminosalicylic acid-resistant Mycobacterium tuberculosis assessed as growth inhibition by Alamar blue assay; type: functional
# [6] = Selectivity index, ratio of CC50 for african green monkey Vero cells to MIC for Mycobacterium tuberculosis H37Rv ATCC 27294; type: functional
# Method in brief: (§1)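 SI calculated as VERO CC50 (non-radioactive proliferation assay) divided by H37Rv MIC90 from radiometric BACTEC in 12B medium.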
# [7] = test system: Mycobacterium tuberculosis; assay: Antimycobacterial activity against Mycobacterium tuberculosis H37Rv ATCC 27294 assessed as growth inhibition by radiometric BACTEC assay; type: functional
# [8] = (§2) Cytotoxicity against african green monkey Vero cells by non-radioactive cell proliferation assay; type: cell-based; settings: chlorocebus sabaeus, Vero cells
# [9] = test system: Mycobacterium tuberculosis; assay: Antitubercular activity against Mycobacterium tuberculosis infected in gamma interferon gene-disrupted (GKO) C57BL/6 mouse model assessed as reduction of bacterial load in lungs; type: functional
# [10] = test system: Mycobacterium tuberculosis; assay: Antimycobacterial activity against Mycobacterium tuberculosis H37Rv ATCC 27294 assessed as growth inhibition by Alamar blue assay; type: functional
# [11] = test system: Mycobacterium tuberculosis; assay: Antimycobacterial activity against Mycobacterium tuberculosis H37Ra ATCC 25177 assessed as growth inhibition by Alamar blue microdilution broth assay; type: functional
# Method in brief: (§3)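 Alamar blue colorimetric microdilution in Middlebrook 7H9 broth with 0.2% glycerol and ADC enrichment. Primary screen at 1.28 and 12.8 µg/mL. Actives (≤12.8 µg/mL) retested in two-fold dilutions. MIC99 is the lowest concentration giving complete growth inhibition.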
# [12] = test system: Vero; assay: as §2; type: cell-based; settings: chlorocebus sabaeus, vero
# [13] = Selectivity index, ratio of CC50 for african green monkey Vero cells to MIC90 for Mycobacterium tuberculosis H37Rv ATCC 27294; type: functional; method in brief: as §1
# [14] = test system: Mycobacterium avium; assay: Antimycobacterial activity against Mycobacterium avium Nj211 assessed as growth inhibition by Alamar blue microdilution broth assay; type: functional; method in brief: as §3
# [15] = test system: Mycobacterium tuberculosis; assay: Antimycobacterial activity against Mycobacterium tuberculosis H37Rv ATCC 27294 assessed as growth inhibition by radiometric BACTEC assay in presence of 6.5 uM beta-lactam antibiotic, Meropenem; type: functional
# [16] = Selectivity index, ratio of IC50 for african green monkey Vero cells to MIC for Mycobacterium tuberculosis H37Rv ATCC 27294; type: functional
# Method in brief: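 SI taken as CC50 in VERO cells divided by MIC90 against Mtb H37Rv (ATCC 27294). CC50 comes from a non-radioactive cell proliferation assay run alongside the MIC determination. MIC90 is the lowest concentration giving ≥90% growth inhibition in a radiometric BACTEC 12B-medium assay.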
Structure (SMILES),inhibition [1],Activity [2],log10cfu [3],MIC90 [4] [µg/mL],Selectivity Index [6],MIC [7] [µg/mL],CC50 [8] [µg/mL],log10cfu [9],MIC90 [10] [µg/mL],inhibition at 6.25 µg/mL [1] [%],also measured
CCCCCCCCCCCCSc1ncnc2c1ncn2CC(=O)OCC,inactive,Non-toxic,0.2,3.13,>12.8,0.78,> 10,0.46,3.13,–,MIC90 [5]: 3.13 µg/mL
CCCCCCCCCCCCOc1nc(N)nc2[nH]cnc12,–,Non-toxic,-0.05,–,–,–,–,-0.141,–,94,MIC99 [11]: > 6.4 µg/mL; MIC90 [7]: 0.78 µg/mL; CC50 [12]: > 10 µg/mL; Selectivity Index [13]: >12.8; MIC99 [14]: > 6.4 µg/mL
CSc1ncnc2c1ccn2CC(=O)Nc1ccc(C)c(C)c1,inactive,–,–,–,–,–,–,–,–,–,IC90 [15]: 7.31 µM; IC90 [7]: > 100 µM
Cc1nc(N)c2ncn([C@@H]3O[C@H](CO)[C@@H](O)[C@H]3O)c2n1 [2-METHYLADENOSINE],–,–,–,–,–,3,–,–,–,99,Selectivity Index [16]: >1000; IC50 [12]: 1000 µg/mL
CCCCCCCCCCSc1ncnc2c1ncn2CC(=O)OCC,inactive,–,–,12.5,>40,1.56,> 62.5,–,6.25,–,–
CCCCCCCCCCSc1ncnc2c1ncn2CC(=O)OC(C)(C)C,inactive,–,–,–,>3.19,3.13,> 10,–,–,–,–
